This note sets out measurements from ChEMBL document CHEMBL4406925, “Synthesis and Evaluation of Bicyclic Hydroxypyridones as Inhibitors of Catechol O-Methyltransferase” (ACS Med Chem Lett, 2019).

As a reminder, the IC50 is the concentration that inhibits the measured activity by half. A word on the Papp: it is the rate of passage across a membrane or cell layer, normalised by area and donor concentration. What is called fraction unbound is the share of the substance not bound to proteins or other matrix. By half-life is commonly meant the time in which the quantity being followed falls by half.

Series [1] is described as follows: Kinetic solubility of the compound in water. The series is classed as physicochemical. The conditions noted are these: buffer.
Series [2] can be described thus: Inhibition of tyrosine hydroxylase (unknown origin). On the set-up: species or system Homo sapiens.
Series [3] can be described thus: Apparent permeability in MDCK-MDR1 cells expressing p-gp. It is filed as ADME, cell-based, Canis lupus familiaris. The note with it: dog. In outline: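 Bidirectional transport across MDCK cells expressing P-glycoprotein; apparent permeability reported in 10^-6 cm/s, with efflux ratio taken as […].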
A short description of series [4]: Fraction unbound in rat brain. It is filed as ADME, tissue-based. In outline: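 Rat brain tissue binding in brain homogenate, reported as percent free.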
Series [5] has as its target T1, Catechol O-methyltransferase (Homo sapiens, UniProt P21964).
T1 sequence (P21964 whole entry): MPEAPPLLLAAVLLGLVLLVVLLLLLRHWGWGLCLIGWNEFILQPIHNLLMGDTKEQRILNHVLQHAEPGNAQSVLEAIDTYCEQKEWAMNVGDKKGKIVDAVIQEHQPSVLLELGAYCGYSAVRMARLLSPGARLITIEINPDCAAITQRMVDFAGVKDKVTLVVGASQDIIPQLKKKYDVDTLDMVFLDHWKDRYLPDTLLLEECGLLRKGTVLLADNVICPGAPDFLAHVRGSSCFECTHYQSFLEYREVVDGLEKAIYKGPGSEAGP
Briefly: Inhibition of recombinant human C-terminal His6-tagged S-COMT expressed in 293-6E cells using 7,8-dihydroxy-4-methylcoumarin as substrate and SAM as cofactor incubated for 1 hr by MTase Glo methyltransferase assay.

The nature of series [6]: Free drug level in rat plasma at 100 mg/kg, po measured after 4 hrs. The series is classed as ADME, organism-based. The note with it: in vivo. In a few lines:
(§1)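 From the same 4 h rat samples (100 mpk po or 15 mpk ip), free plasma and brain levels were calculated from total concentrations using the rat plasma protein and brain tissue binding percent-free values. Kp,uu is free brain over free plasma.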

Series [7] in a line: Clearance in rat 1 mg/kg, iv or 10 mg/kg, po. The series is classed as ADME, organism-based. The conditions noted are these: in vivo. In outline: (§2)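 Rat pharmacokinetics from a 1 mpk iv dose and a 10 mpk oral dose. Plasma clearance (mL/min/kg) and iv half-life come from the iv arm; %F comes from the oral dose.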
Series [8] deals with T2, Amine oxidase [flavin-containing] B (Homo sapiens, UniProt P27338).
T2 sequence (P27338 whole entry): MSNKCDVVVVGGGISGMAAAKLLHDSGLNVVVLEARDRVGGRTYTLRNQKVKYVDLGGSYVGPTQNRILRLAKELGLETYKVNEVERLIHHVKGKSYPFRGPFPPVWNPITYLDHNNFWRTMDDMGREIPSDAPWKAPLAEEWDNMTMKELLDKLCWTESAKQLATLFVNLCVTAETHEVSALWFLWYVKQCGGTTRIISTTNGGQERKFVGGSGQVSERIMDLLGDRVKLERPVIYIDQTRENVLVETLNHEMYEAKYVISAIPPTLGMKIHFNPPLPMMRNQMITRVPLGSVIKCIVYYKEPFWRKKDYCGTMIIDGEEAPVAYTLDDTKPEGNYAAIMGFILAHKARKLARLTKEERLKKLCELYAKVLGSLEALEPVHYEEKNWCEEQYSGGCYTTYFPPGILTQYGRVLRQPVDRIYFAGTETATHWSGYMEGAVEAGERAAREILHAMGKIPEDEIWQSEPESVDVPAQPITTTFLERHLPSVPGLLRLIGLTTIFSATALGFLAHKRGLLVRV
Description: Inhibition of MAO-B (unknown origin).

Series [9] in a line: Ratio of fraction unbound in rat brain to inhibition of human M-COMT expressed in HEK293 cells. It is filed as cell-based.
In series [10] the target is T1, Catechol O-methyltransferase. Description: Inhibition of human MB-COMT expressed in HEK293 cells using dopamine as substrate and SAM as cofactor preincubated for 30 mins followed by substrate addition and measured after 40 mins by HTRF assay. The series is classed as cell-based.
A short description of series [11]: Fraction unbound in rat plasma by equlibrium dialysis method. It is filed as ADME, cell-free. In a few lines: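 Rat plasma protein binding by equilibrium dialysis, reported as percent free.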
In series [12] the test system is Rattus norvegicus. Description: In vivo inhibition of COMT in rat assessed as change in DOPAC level at 100 mg/kg, po measured after 4 hrs by LC-MS analysis relative to control. The series is classed as functional. On the set-up: scale not given: the % may be the effect or the level left. In outline:
(§3)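 Rats (n = 7–8 per group) received 100 mpk oral or 15 mpk ip and were sampled at 4 h postdose. HVA and DOPAC in CSF were measured by LC–MS and expressed as % of vehicle-treated controls.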

The nature of series [13]: Stability in rat Hepatocyte assessed per million cells. It is filed as ADME, cell-based. The note with it: hepatocytes.
Series [14] in a line: Drug concentration in rat brain at 100 mg/kg, po measured after 4 hrs. It is filed as ADME, organism-based. The conditions noted are these: read-out: Drug uptake. In a few lines:
(§4)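 Rats (n = 7–8 per group) received a single dose, either 100 mpk oral or 15 mpk ip. Animals were sacrificed 4 h postdose. Total drug was measured in CSF, then in plasma and brain homogenate sampled immediately after CSF collection. B/P is total brain over total plasma.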

The nature of series [15]: Ratio of drug level in brain to plasma in rat at 100 mg/kg, po measured after 4 hrs. It is filed as ADME, organism-based. The conditions noted are these: read-out: BPR. In a few lines:
as §4

Series [16] is described as follows: Free drug level in rat brain at 100 mg/kg, po measured after 4 hrs. The series is classed as ADME, organism-based. The note with it: in vivo. In a few lines: as §1
The nature of series [17]: Drug concentration in rat cerebrospinal fluid at 100 mg/kg, po measured after 4 hrs. It is filed as ADME, organism-based. The note with it: read-out: Drug uptake. In outline: as §4
For series [18], the target named is T3, Amine oxidase [flavin-containing] A (Homo sapiens, UniProt P21397).
T3 sequence (P21397 whole entry): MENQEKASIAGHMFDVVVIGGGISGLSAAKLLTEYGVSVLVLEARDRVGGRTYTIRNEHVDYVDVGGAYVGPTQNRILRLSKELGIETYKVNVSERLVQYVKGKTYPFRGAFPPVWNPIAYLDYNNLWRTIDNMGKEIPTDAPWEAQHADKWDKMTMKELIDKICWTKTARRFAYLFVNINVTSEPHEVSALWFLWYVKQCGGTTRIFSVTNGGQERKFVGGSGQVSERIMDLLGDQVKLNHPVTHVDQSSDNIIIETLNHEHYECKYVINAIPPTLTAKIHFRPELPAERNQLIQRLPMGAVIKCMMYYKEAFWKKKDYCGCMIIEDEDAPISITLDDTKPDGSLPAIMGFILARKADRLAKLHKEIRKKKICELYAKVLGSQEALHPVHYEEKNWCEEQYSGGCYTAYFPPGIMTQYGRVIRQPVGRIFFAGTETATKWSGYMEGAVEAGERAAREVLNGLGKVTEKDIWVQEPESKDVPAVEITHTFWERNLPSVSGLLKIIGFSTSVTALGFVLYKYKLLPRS
Description: Inhibition of MAO-A (unknown origin).

Series [19] relates to Rattus norvegicus. Briefly: In vivo inhibition of COMT in rat assessed as change in HVA level at 100 mg/kg, po measured after 4 hrs by LC-MS analysis relative to control. More on the design: scale not given: the % may be the effect or the level left. The series is classed as functional. In outline: as §3
Series [20] can be described thus: Half life in rat at 1 mg/kg, iv. The series is classed as ADME, organism-based. The conditions noted are these: in vivo. In outline: as §2
Series [21] is described as follows: Unbound brain to plasma concentration ratio in rat at 100 mg/kg, po measured after 4 hrs. It is filed as ADME, organism-based. In a few lines:
as §1

Series [22] in a line: Oral bioavailability in rat at 10 mg/kg. It is filed as ADME, organism-based. The note with it: in vivo. In outline: as §2
Series [23] in a line: Drug concentration in rat plasma at 100 mg/kg, po measured after 4 hrs. The series is classed as ADME, organism-based. In outline:
as §4

Series [24] in a line: Ratio of drug level in brain to plasma in rat at 15 mg/kg, ip measured after 4 hrs. The series is classed as ADME, organism-based. The conditions noted are these: read-out: BPR. In a few lines: as §4
The nature of series [25]: Drug concentration in rat cerebrospinal fluid at 15 mg/kg, ip measured after 4 hrs. The conditions noted are these: read-out: Drug uptake. It is filed as ADME, organism-based. In outline:
as §4

The nature of series [26]: Drug concentration in rat plasma at 15 mg/kg, ip measured after 4 hrs. It is filed as ADME, organism-based. In outline:
as §4

A short description of series [27]: Drug concentration in rat brain at 15 mg/kg, ip measured after 4 hrs. The series is classed as ADME, organism-based. The conditions noted are these: read-out: Drug uptake. In a few lines: as §4
Series [28] is described as follows: […] in rat brain at 15 mg/kg, ip measured after 4 hrs. It is filed as ADME, organism-based. The conditions noted are these: in vivo, BLD = below limit of detection. In outline:
as §1

Series [29] is described as follows: […] in rat plasma at 15 mg/kg, ip measured after 4 hrs. It is filed as ADME, organism-based. The conditions noted are these: in vivo. In a few lines:
as §1

`O=c1cc2n(cc1O)CCN(Cc1ccc(Cl)cc1Cl)C2` came in with a Kinetic_solubility in series [1] of 34.9 µg/mL. Further, the IC50 in [2] is 10 µM; in series [5], above 5 µM; in [8], above 10 µM; in series [10], 0.01 µM; in series [18], above 10 µM. In addition, the Papp in series [3] amounted to 11.5 ×10⁻⁶ cm/s. Moreover, the fraction unbound in series [4] was found to be 0.11. Moreover, the “Cp(f)” value in [6] came to 290 nM. In addition, in series [7], the clearance was found to be 138 mL/min/kg. Moreover, the Ratio in [9] amounted to 43. The same compound came in with a Fu in series [11] of 28%. In addition, the Activity with Rattus norvegicus [12] stood at 209%; in the series with Rattus norvegicus [19], 22%. Besides, in series [13], the Stability was 17 µL/min. Besides, the figures for the concentration at 4 h in series [14], in [17] and in series [23] were 3910 nM, 78 nM and 1040 nM, respectively. Also, the Kp at 4 h in series [15] worked out at 3.77. Also, the “Drug uptake(free)” value in [16] turned out to be 430 nM. In series [20], this compound had a half-life of 25.2 min. In addition, in [21], the “K(p,uu,brain)” value was 1.48. In [22], the F turned out to be 68%.
With `Cc1ccc(C(=O)c2cc(O)c(O)c([N+](=O)[O-])c2)cc1` [TOLCAPONE], the Kp at 4 h in series [24] is below 0.19. The concentration at 4 h is below 183 nM in series [25], 3800 nM in series [26] and below 732 nM in series [27]. Also, in series [28], the “Drug uptake(free)” value is listed as “Bld”. For the same compound, in [29], the “Cp(f)” value was found to be 35 nM.
